An excerpt weighted towards active compounds, which were near 12% of everything screened.
ROMK mod – modulators of human ROMK potassium channel. P48048. Tet-inducible ROMK, thallium flux fluorescence; actives lie on both sides. B-score at 10 µM. hit rate 2% among 130,000. AID 1918;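 active = signal ratio slope over the read window, or its plate-corrected B-score, at least 3 SD from the plate mean, either direction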;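 also: B-score of the F/F0 ratio slope over 7 to 12 s after thallium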
Diaphorase act – diaphorase activation or chemical reduction counter-screen. activation factor at 20 µM. hit rate 0.005% among 190,000. AID 1229. Diaphorase/resazurin coupled assay, resorufin fluorescence, 16 min; hits give high values; 1 = vehicle wells, 0 = NADH-free wells;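 active = diaphorase activity raised at least twofold by the compound at 20 µM; inactive = activation factor below 2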
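System – purified diaphorase enzyme from Clostridium kluyveri · Input – enzyme 0.07 U/mL final · Also added – final NADH 0.114 mM, resazurin 0.1 mM · Measured by – fluorescence of resorufin, 544 nm excitation, 590 nm emission · Timing – 16 min enzyme reaction, ambient temperature · Measure – resorufin increase flagging diaphorase activators or reducers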
Diaphorase inh – counter-screen for diaphorase-based assays: diaphorase inhibitors and chemical oxidizers; hit rate 0.69% among 190,000; diaphorase resazurin-to-resorufin fluorescence, NADH, 16 min; bacterial (C. kluyveri) enzyme, not human; inhibition, % at 20 µM;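 active = primary screen inhibition at 20 µM above a set limit, cut at about 50% in these data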
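Test system: bacterial diaphorase enzyme (C. kluyveri); Quantity: 0.14 U/mL diaphorase, enzyme working solution; Times: reaction incubation of 16 min at room temperature; Measured by: fluorescence of resorufin formed from resazurin, Ex 544/Em 590 nm; Benchmarks: positive control minus NADH, DMSO neutral control.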
L major viab – Leishmania major promastigote growth inhibition; hit rate 9% among 200,000; AID 1063; inhibition, % at 10 µM; Leishmania major promastigotes, resazurin fluorescence viability; in the data active = inhibition above about 50%;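 also: promastigotes grown with compound for 44 hours at 28 °C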
WT yeast gro inh – growth inhibition of WT yeast, mitochondrial fusion screen. hit rate 2.1% among 190,000. inhibition, % at 10 µM. mitochondrial fusion phenotypic screen, WT strain; in the data active = inhibition above about 58%; tested in S. cerevisiae
Cl transport mod – modulates chloride dependent transport by human KCC2; Q9H2X9; hit rate 2.2% among 190,000; KCC2 cells, thallium flux FluoZin-2 fluorescence; B-score of Tl+ flux slope (higher = more flux/activation; lower = inhibition) at 10 µM;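 active = thallium flux slope and its plate-corrected score both differing from the plate sample mean at a set confidence after two filtering rounds, in either direction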;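 also: slope of fluorescence scaled to starting intensity during 10 to 20 s after thallium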
Target sequence (Q9H2X9 whole entry, looked up): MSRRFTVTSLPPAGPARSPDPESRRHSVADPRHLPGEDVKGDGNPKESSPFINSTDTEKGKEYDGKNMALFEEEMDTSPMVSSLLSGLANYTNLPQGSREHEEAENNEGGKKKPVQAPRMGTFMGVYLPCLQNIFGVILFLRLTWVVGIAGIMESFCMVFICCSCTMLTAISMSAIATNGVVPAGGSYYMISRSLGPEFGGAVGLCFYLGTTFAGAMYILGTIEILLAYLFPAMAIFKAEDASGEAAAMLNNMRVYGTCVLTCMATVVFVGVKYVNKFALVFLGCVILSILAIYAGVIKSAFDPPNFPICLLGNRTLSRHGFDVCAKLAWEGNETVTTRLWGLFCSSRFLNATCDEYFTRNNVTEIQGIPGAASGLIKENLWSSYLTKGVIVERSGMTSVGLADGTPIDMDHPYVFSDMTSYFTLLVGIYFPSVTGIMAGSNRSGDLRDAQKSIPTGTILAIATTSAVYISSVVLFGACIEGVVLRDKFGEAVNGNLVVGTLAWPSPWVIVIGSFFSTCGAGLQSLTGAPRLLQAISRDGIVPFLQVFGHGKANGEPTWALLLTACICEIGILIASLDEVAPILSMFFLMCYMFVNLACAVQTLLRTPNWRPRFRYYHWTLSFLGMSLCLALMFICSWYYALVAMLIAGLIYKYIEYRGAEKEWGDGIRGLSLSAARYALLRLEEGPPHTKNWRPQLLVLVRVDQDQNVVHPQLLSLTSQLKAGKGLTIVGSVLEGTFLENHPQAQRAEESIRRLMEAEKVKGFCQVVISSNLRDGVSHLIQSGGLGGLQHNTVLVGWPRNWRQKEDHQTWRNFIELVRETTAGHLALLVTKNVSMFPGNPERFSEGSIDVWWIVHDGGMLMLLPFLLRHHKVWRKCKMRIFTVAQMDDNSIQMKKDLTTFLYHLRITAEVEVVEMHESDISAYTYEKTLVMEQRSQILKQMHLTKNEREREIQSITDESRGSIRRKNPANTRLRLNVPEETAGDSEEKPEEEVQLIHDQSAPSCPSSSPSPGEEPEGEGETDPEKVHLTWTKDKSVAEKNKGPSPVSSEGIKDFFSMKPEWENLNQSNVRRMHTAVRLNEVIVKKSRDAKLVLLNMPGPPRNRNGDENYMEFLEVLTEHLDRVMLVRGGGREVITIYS
ROMK retest – confirmation of human ROMK potassium channel modulators | shares compounds with ROMK mod | ROMK thallium flux, fluorescence ratio; hits give low values | normalized thallium flux (F/F0 slope) at 10 µM | hit rate 54% among 3,000 | AID 1917;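 active = Flux at 10 µM at least 3 SD below or above vehicle control mean in one or both replicates; inconclusive = no clear call, values can overlap the other calls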
Each line names hits and unclear results; the compound was inactive in the other large screens (follow-up assays come after a bar, where shown).

O=C(COc1cc(Cl)c(Cl)cc1Cl)N1CCN(c2ccccn2)CC1	ROMK mod -3.02 | ROMK retest 0.0658
COc1ccc(N(CC(=O)NCc2cccs2)S(=O)(=O)c2cccnc2)cc1	none (no result: ROMK mod)
O=C(CCc1nnc(CCCCc2ccccc2)o1)N1CCC(N2CCCC2)CC1	none (no result: Cl transport mod)
O=S(=O)(Nc1nc2ccccc2s1)c1ccc(Br)s1	ROMK mod -3.2 | ROMK retest 0.053
COC(C[C@@H](O)C[C@H](O)[C@@H](C)OCc1ccccc1)OC	none (no result: ROMK mod, Diaphorase act, Diaphorase inh, L major viab, WT yeast gro inh)
CC1CCC(C(C)C)C(OC(=O)C[n+]2cc(-c3ccc(Cl)cc3)n3c2CCCCC3)C1 (stereo not given)	ROMK mod -9.8, L major viab 100 | ROMK retest 0.049
COc1ccc(S(=O)(=O)N(Cc2ccccc2)Cc2nc3ccccc3c(=O)[nH]2)cc1	none (no result: ROMK mod)
CC(=O)c1ccc(N(C(=O)CS(=O)CC(=O)Nc2ccc(F)cc2)C(C(=O)NC2CCCCC2)c2cccs2)cc1 (stereo not given)	ROMK mod -3.3 | ROMK retest inactive
CCCS(=O)(=O)c1nnnn1-c1cccc(OC)c1	ROMK mod -8.4, L major viab 100, WT yeast gro inh 76 | ROMK retest 0.046
O=C(NNC(=O)C1CCCO1)c1ccc(F)cc1 (stereo not given)	none
CCOC(=O)C1=C(C)N=C2SC(C(=O)OC)=CC(=O)N2C1c1ccc(OC)cc1 (stereo not given)	ROMK mod -4.5, WT yeast gro inh 84 | ROMK retest 0.054
N#CCC(=O)NNC(=S)NC(=O)C(c1ccccc1)c1ccccc1	none (no result: ROMK mod)
CC(C)OC(=O)c1c2c(n3ccccc13)C(=O)c1ccccc1C2=O	none (no result: ROMK mod) | ROMK retest 0.051
COc1ccc(S(=O)(=O)Nc2ccc(F)c(F)c2)cc1Cl	ROMK mod -3.2 | ROMK retest 0.059
Cn1cnnc1SCC(=O)NN(c1ccccc1)c1ccccc1	none
CC(=O)N1CCc2cc(Br)cc(S(=O)(=O)NCc3ccccn3)c21	ROMK mod -7.4 (no result: Cl transport mod) | ROMK retest inactive
CCOC(=O)c1[nH]c2ccc(OC)cc2c1NC(=S)N1CCN(c2cccc(Cl)c2)CC1	none (no result: ROMK mod)
Cc1noc(C)c1C1(O)CCCCCCCCCCC1	none
Cc1ccc(-n2c(-c3ccco3)nc3nc4ccccc4nc32)cc1	none
N/C(=N\OC(=O)N1CCOCC1)c1ccc(Br)cc1	none
COc1ccc(N2CCN(CC(O)COCCOc3ccc(Br)cc3)CC2)cc1 (stereo not given)	ROMK mod -2.4 | ROMK retest 0.058
Cc1cc(C)nc(N(C#N)Cc2cccc(Cl)c2)n1	none
N#Cc1sc2nc(-c3ccccc3)cc(C(F)(F)F)c2c1N	ROMK mod -4.4 | ROMK retest 0.063
O=C(N/N=C/c1cccs1)c1cc(-c2ccncc2)nc2ccccc12	ROMK mod 4.19 | ROMK retest inactive
CSc1cccc(NC(=S)NCCCN2CCN(c3ccc(F)cc3)CC2)c1	ROMK mod -2.7, L major viab 57 | ROMK retest 0.053
C(#Cc1ccccc1)C[N+]1(CC#Cc2cccc3ccccc23)CCOCC1	ROMK mod -2.4, L major viab 100 | ROMK retest 0.068
CCN(CC)c1ccc(/C=C2\CCC(/C=N/NC(=O)c3ccc(=O)n(C)c3)=C2N2CCOCC2)cc1	none (no result: ROMK mod) | ROMK retest 0.0534
CCOC(=O)c1sc2nc(C)nc(N3CCCCC3C)c2c1C (stereo not given)	none (no result: ROMK mod)
CC(C)(O)P(=O)(O)CCc1ccccc1	none (no result: Diaphorase act, Diaphorase inh, L major viab, WT yeast gro inh)
CCCn1c(=O)c2c(C(F)(F)F)cc(-c3ccco3)nc2n(CCC)c1=O	none
CC(=O)C1=C(C)NC(SCC(=O)c2ccc(Cl)cc2)=C(C#N)C1CC(C)C (stereo not given)	none
Cc1nc2cc(C(=O)NCc3cccnc3)ccc2n1-c1ccc(F)cc1F	none
Cc1ccsc1/C=N/Nc1nc2ccccc2s1	none
Cc1ccccc1SCCNC(=O)CCc1ccccc1	none
Cc1ccc(CN(CC(=O)NCCc2ccccc2)C(=O)CCCC(=O)Nc2cc(C)on2)cc1	none
CCCn1c(=O)c2c(C(=O)OCC)cc(-c3ccco3)nc2n(CCC)c1=O	ROMK mod -3.82 | ROMK retest 0.0635
CC(=O)c1c(N2CCN(Cc3ccccc3)CC2)nc(=S)n(-c2ccccc2)c1C	none
N/C(=N\OC(=O)c1ccc(Cl)c([N+](=O)[O-])c1)c1ccccn1	ROMK mod -3.77 | ROMK retest inactive
c1ccc(Nc2nc(CSc3ncn[nH]3)cs2)cc1	ROMK mod -2 | ROMK retest inactive
Cc1cc(C(C)(C)C)oc1C(=O)N(CC(=O)NC1CCCC1)Cc1ccccc1Cl	WT yeast gro inh 63.9 (no result: ROMK mod, Cl transport mod) | ROMK retest 0.0537
O=C(NCCCCCCNC(=O)c1cccs1)c1cccs1	none (no result: Diaphorase act, Diaphorase inh)
N#C/C(=C\c1cccc([N+](=O)[O-])c1)C(=O)NCC1CCCO1 (stereo not given)	ROMK mod -10.8 | ROMK retest 0.0418
CC(C)NC(=O)CN(C)S(=O)(=O)c1ccc(F)cc1	none
Cc1cccc(NC(=S)N(Cc2cccs2)Cc2cc3cc(C)ccc3[nH]c2=O)c1	none
COc1ccc(/C=N/OCC(=O)NCC(C)C)c(OC)c1	none
CCOC(=O)c1c(CSc2ccc(C)cc2)n(C)c2cc(Br)c(O)c(CN(C)C)c12	L major viab 71 (no result: ROMK mod, Cl transport mod) | ROMK retest 0.051
O=C(O)c1cc2nc(C3CC3)cc(C(F)(F)F)n2n1	none (no result: ROMK mod)
c1ccc2c(c1)SCc1nnc(-c3ccncc3)n1-2	none (no result: Diaphorase act, Diaphorase inh, L major viab, WT yeast gro inh)
CNC(=S)Nc1cc(OC)ccc1OC	none (no result: ROMK mod, Cl transport mod)
O=C(Nc1ccc[n+](CC(=O)c2cccc3ccccc23)c1)c1ccccc1	ROMK mod -2.8 | ROMK retest 0.056
CC(NC(=O)CSCc1ccccc1Br)c1ccccc1 (stereo not given)	none (no result: ROMK mod)
CC1CN(C(=O)c2ccccc2)c2ccccc2NC1=O (stereo not given)	ROMK mod -1.5 | ROMK retest inactive
COC(=O)C(C)(C)ONC(=O)Nc1ccccc1[N+](=O)[O-]	none
Cn1cccc1/C=C1\CC(C(C)(C)C)C/C(=C\c2cccn2C)C1=O (stereo not given)	ROMK mod -3.6, L major viab 87 | ROMK retest 0.04
Cc1cccc(C(=O)N2CCC(=O)N(C(COCc3cccc(Cl)c3)Cc3ccccc3)CC2)c1 (stereo not given)	ROMK mod -3.7 | ROMK retest 0.056
Cc1ccc(C(=O)NC(C)C(c2cccs2)N2CCCC2)s1 (stereo not given)	ROMK mod -3.6 | ROMK retest inactive
CCOC(=O)N1CCC(NC(=O)c2cccs2)CC1	none (no result: Diaphorase act, Diaphorase inh, L major viab, WT yeast gro inh)
COC(=O)c1ccc(/C=C(\C#N)C(=O)NC(C)c2ccccc2)cc1 (stereo not given)	L major viab 99 (no result: ROMK mod) | ROMK retest 0.049
CCCCCCCCOC(=O)c1c(CSC(=N)N)n(C)c2cc(Br)c(OC(C)=O)cc12	none (no result: ROMK mod, Diaphorase act, Diaphorase inh, L major viab, WT yeast gro inh) | ROMK retest inconclusive
Cc1ccc(CC(=O)N/N=C/c2ccc3c(c2)OCO3)cc1	none
Fc1c(F)c(F)c(CSc2nc3ccccc3[nH]2)c(F)c1F	none (no result: Cl transport mod)
COc1ccc(C(C[N+](=O)[O-])C2(c3ccc(OC)c(OC)c3)C(=O)c3ccccc3C2=O)cc1 (stereo not given)	ROMK mod -5.1, L major viab 100 | ROMK retest inconclusive
